Laboratory results from ChEMBL document CHEMBL4190249, “Antiproliferative and apoptotic activities of sequence-specific histone acetyltransferase inhibitors” (Eur J Med Chem, 2017).
Blank lines part the entries; values can stand above or below the compound they belong to. Calls of active or inactive are those of the source. No cut-off for these calls is given here.

Tests used:
dsDNA [1] = assay: Binding affinity to 5'-ACTTATTCCATATAGA-3'/3'-TGAATAAGGTATATCT-5' dsDNA (unknown origin) assessed as change in melting temperature at 2.5 uM by spectrophotometric method; format: nucleic-acid assay
dsDNA [2] = assay: Binding affinity to 5'-ACTTATCCACTATAGA-3'/3'-TGAATAGGTGATATCT-5' dsDNA (unknown origin) assessed as change in melting temperature at 2.5 uM by spectrophotometric method; format: nucleic-acid assay
[3] = molecular target: T1, Histone acetyltransferase p300 (Homo sapiens, UniProt Q09472); assay: Inhibition of p300 (unknown origin) using H3 peptide and acetyl-coA as substrate by fluorometric assay
In short: (§1)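 Fluorometric HAT kit assay with recombinant p300 core domain as enzyme and acetyl-CoA plus H3 histone peptide as substrates. Effectors were tested at 1 and 5 μM. HeLa nuclear extract served as positive control, and 0.5% DMSO was set as 100% activity.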

A549 [4] = assay: Antiproliferative activity against human A549 cells at 0.1 to 10 uM after 96 hrs by WST8 assay; format: functional, cell-based
In short: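 Cells seeded at 5×10^3 per well and grown 24 h at 37°C, 5% CO2. A549 medium was DMEM with 10% FBS and 2 mM L-glutamine. SW620 medium had 10% FBS and 1% penicillin/streptomycin. Medium was then replaced with conjugate at 0.1, 1, 5 or 10 μM for 96 h. WST-8 reagent was added and absorbance read at 450 nm. Results are mean ± SD.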

[5] = molecular target: Cellular tumor antigen p53 (Homo sapiens) (UniProt P04637); assay: Activation of p53 in human A549 cells assessed as upregulation of SPATA18 gene expression at 2 uM after 48 hrs by microarray analysis relative to control; format: cell-based
In short: (§2)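 A549 cells plated at 2×10^5 cells/well, treated 48 h at 2 μM, with DMSO vehicle as control. Whole-genome transcriptional profiling followed the manufacturer's protocol. Total RNA integrity was checked by Bioanalyzer before arraying.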

[6] = molecular target: Cellular tumor antigen p53 (Homo sapiens) (UniProt P04637); assay: Activation of p53 in human A549 cells assessed as upregulation of EDA2R gene expression at 2 uM after 48 hrs by microarray analysis relative to control; format: cell-based; in short: as §2
A549 [7] = assay: Upregulation of ABCA12 gene expression in human A549 cells at 2 uM after 48 hrs by microarray analysis relative to control; format: functional; in short: as §2
[8] = molecular target: Cellular tumor antigen p53 (Homo sapiens) (UniProt P04637); assay: Activation of p53 in human A549 cells assessed as upregulation of BTG2 gene expression at 2 uM after 48 hrs by microarray analysis relative to control; format: cell-based; in short: as §2
A549 [9] = assay: Upregulation of MIR3189 gene expression in human A549 cells at 2 uM after 48 hrs by microarray analysis relative to control; format: functional; in short: as §2
A549 [10] = assay: Upregulation of CDKN1A gene expression in human A549 cells at 2 uM after 48 hrs by microarray analysis relative to control; format: functional; in short: as §2
A549 [11] = assay: Upregulation of SULF2 gene expression in human A549 cells at 2 uM after 48 hrs by microarray analysis relative to control; format: functional; in short: as §2
A549 [12] = assay: Upregulation of WDR63 gene expression in human A549 cells at 2 uM after 48 hrs by microarray analysis relative to control; format: functional; in short: as §2
[13] = molecular target: Cellular tumor antigen p53 (Homo sapiens) (UniProt P04637); assay: Activation of p53 in human A549 cells assessed as upregulation of FDXR gene expression at 2 uM after 48 hrs by microarray analysis relative to control; format: cell-based; in short: as §2
[14] = molecular target: Cellular tumor antigen p53 (Homo sapiens) (UniProt P04637); assay: Activation of p53 in human A549 cells assessed as upregulation of MDM2 gene expression at 2 uM after 48 hrs by microarray analysis relative to control; format: cell-based; in short: as §2
A549 [15] = assay: Upregulation of UIMC1 gene expression in human A549 cells at 2 uM after 48 hrs by microarray analysis relative to control; format: functional; in short: as §2
A549 [16] = assay: Upregulation of MIR4713 gene expression in human A549 cells at 2 uM after 48 hrs by microarray analysis relative to control; format: functional; in short: as §2
[17] = molecular target: Cellular tumor antigen p53 (Homo sapiens) (UniProt P04637); assay: Activation of p53 in human A549 cells assessed as upregulation of SESN1 gene expression at 2 uM after 48 hrs by microarray analysis relative to control; format: cell-based; in short: as §2
A549 [18] = assay: Upregulation of SCARNA7 gene expression in human A549 cells at 2 uM after 48 hrs by microarray analysis relative to control; format: functional; in short: as §2
A549 [19] = assay: Upregulation of MIR3685 gene expression in human A549 cells at 2 uM after 48 hrs by microarray analysis relative to control; format: functional; in short: as §2
[20] = molecular target: Cellular tumor antigen p53 (Homo sapiens) (UniProt P04637); assay: Activation of p53 in human A549 cells assessed as upregulation of CYFIP2 gene expression at 2 uM after 48 hrs by microarray analysis relative to control; format: cell-based; in short: as §2
A549 [21] = assay: Upregulation of POLH gene expression in human A549 cells at 2 uM after 48 hrs by microarray analysis relative to control; format: functional; in short: as §2
[22] = molecular target: Cellular tumor antigen p53 (Homo sapiens) (UniProt P04637); assay: Activation of p53 in human A549 cells assessed as upregulation of TP53INP1 gene expression at 2 uM after 48 hrs by microarray analysis relative to control; format: cell-based; in short: as §2
[23] = molecular target: Cellular tumor antigen p53 (Homo sapiens) (UniProt P04637); assay: Activation of p53 in human A549 cells assessed as upregulation of CD70 gene expression at 2 uM after 48 hrs by microarray analysis relative to control; format: cell-based; in short: as §2
[24] = molecular target: Cellular tumor antigen p53 (Homo sapiens) (UniProt P04637); assay: Activation of p53 in human A549 cells assessed as upregulation of FAS gene expression at 2 uM after 48 hrs by microarray analysis relative to control; format: cell-based; in short: as §2
A549 [25] = assay: Upregulation of GDF15 gene expression in human A549 cells at 2 uM after 48 hrs by microarray analysis relative to control; format: functional; in short: as §2
A549 [26] = assay: Upregulation of GAS6-AS1 gene expression in human A549 cells at 2 uM after 48 hrs by microarray analysis relative to control; format: functional; in short: as §2
A549 [27] = assay: Upregulation of ANKRD1 gene expression in human A549 cells at 2 uM after 48 hrs by microarray analysis relative to control; format: functional; in short: as §2
[28] = molecular target: Cellular tumor antigen p53 (Homo sapiens) (UniProt P04637); assay: Activation of p53 in human A549 cells assessed as upregulation of DDB2 gene expression at 2 uM after 48 hrs by microarray analysis relative to control; format: cell-based; in short: as §2
A549 [29] = assay: Upregulation of NEFL gene expression in human A549 cells at 2 uM after 48 hrs by microarray analysis relative to control; format: functional; in short: as §2
A549 [30] = assay: Downregulation of SNORA9 gene expression in human A549 cells at 2 uM after 48 hrs by microarray analysis relative to control; format: functional; in short: as §2
A549 [31] = assay: Downregulation of ALDH1L2 gene expression in human A549 cells at 2 uM after 48 hrs by microarray analysis relative to control; format: functional; in short: as §2
[32] = molecular target: Cellular tumor antigen p53 (Homo sapiens) (UniProt P04637); assay: Activation of p53 in human A549 cells assessed as downregulation of CARS gene expression at 2 uM after 48 hrs by microarray analysis relative to control; format: cell-based; in short: as §2
A549 [33] = assay: Downregulation of ASNS gene expression in human A549 cells at 2 uM after 48 hrs by microarray analysis relative to control; format: functional; in short: as §2
A549 [34] = assay: Downregulation of TAS2R30 gene expression in human A549 cells at 2 uM after 48 hrs by microarray analysis relative to control; format: functional; in short: as §2
[35] = molecular target: Cellular tumor antigen p53 (Homo sapiens) (UniProt P04637); assay: Activation of p53 in human A549 cells assessed as downregulation of STC2 gene expression at 2 uM after 48 hrs by microarray analysis relative to control; format: cell-based; in short: as §2
A549 [36] = assay: Downregulation of ULBP1 gene expression in human A549 cells at 2 uM after 48 hrs by microarray analysis relative to control; format: functional; in short: as §2
A549 [37] = assay: Downregulation of GUSBP3 gene expression in human A549 cells at 2 uM after 48 hrs by microarray analysis relative to control; format: functional; in short: as §2
[38] = molecular target: Cellular tumor antigen p53 (Homo sapiens) (UniProt P04637); assay: Activation of p53 in human A549 cells assessed as downregulation of CHAC1 gene expression at 2 uM after 48 hrs by microarray analysis relative to control; format: cell-based; in short: as §2
A549 [39] = assay: Induction of apoptosis in human A549 cells at 2 uM after 48 hrs by Annexin V-FITC/ethidium homodimer-3/Hoechst 33342 staining based fluorescence microscopic method; format: functional, cell-based
In short: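 A549 cells seeded in chamber slides at 2×10^4 cells/well and exposed to 2 μM for 48 h; vehicle control 0.1% DMSO. Cells were washed in binding buffer and stained with FITC-annexin V (apoptotic), ethidium homodimer III (necrotic) and Hoechst 33342 (all nuclei), then imaged by confocal fluorescence microscopy.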

[40] = molecular target: T1, Histone acetyltransferase p300; assay: Inhibition of p300 (unknown origin) at 1 to 5 uM sing H3 peptide and acetyl-coA as substrate by fluorometric assay
In short: as §1, with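 “substrates. Released CoA-SH reacts with a developer, read at Ex/Em 535/587 nm.” for “substrates.”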

A549 [41] = assay: Anticlonogenic activity against human A549 cells after 10 days; format: functional, cell-based; conditions: A549, 240 h
NCI-H157 = assay: Anticlonogenic activity against human NCI-H157 cells after 10 days; format: functional, cell-based; conditions: NCI-H157, 240 h
NCI-H460 = assay: Anticlonogenic activity against human NCI-H460 cells after 10 days; format: functional, cell-based; conditions: NCI-H460, 240 h

T1 sequence (Q09472 whole entry, the tested form may be a part): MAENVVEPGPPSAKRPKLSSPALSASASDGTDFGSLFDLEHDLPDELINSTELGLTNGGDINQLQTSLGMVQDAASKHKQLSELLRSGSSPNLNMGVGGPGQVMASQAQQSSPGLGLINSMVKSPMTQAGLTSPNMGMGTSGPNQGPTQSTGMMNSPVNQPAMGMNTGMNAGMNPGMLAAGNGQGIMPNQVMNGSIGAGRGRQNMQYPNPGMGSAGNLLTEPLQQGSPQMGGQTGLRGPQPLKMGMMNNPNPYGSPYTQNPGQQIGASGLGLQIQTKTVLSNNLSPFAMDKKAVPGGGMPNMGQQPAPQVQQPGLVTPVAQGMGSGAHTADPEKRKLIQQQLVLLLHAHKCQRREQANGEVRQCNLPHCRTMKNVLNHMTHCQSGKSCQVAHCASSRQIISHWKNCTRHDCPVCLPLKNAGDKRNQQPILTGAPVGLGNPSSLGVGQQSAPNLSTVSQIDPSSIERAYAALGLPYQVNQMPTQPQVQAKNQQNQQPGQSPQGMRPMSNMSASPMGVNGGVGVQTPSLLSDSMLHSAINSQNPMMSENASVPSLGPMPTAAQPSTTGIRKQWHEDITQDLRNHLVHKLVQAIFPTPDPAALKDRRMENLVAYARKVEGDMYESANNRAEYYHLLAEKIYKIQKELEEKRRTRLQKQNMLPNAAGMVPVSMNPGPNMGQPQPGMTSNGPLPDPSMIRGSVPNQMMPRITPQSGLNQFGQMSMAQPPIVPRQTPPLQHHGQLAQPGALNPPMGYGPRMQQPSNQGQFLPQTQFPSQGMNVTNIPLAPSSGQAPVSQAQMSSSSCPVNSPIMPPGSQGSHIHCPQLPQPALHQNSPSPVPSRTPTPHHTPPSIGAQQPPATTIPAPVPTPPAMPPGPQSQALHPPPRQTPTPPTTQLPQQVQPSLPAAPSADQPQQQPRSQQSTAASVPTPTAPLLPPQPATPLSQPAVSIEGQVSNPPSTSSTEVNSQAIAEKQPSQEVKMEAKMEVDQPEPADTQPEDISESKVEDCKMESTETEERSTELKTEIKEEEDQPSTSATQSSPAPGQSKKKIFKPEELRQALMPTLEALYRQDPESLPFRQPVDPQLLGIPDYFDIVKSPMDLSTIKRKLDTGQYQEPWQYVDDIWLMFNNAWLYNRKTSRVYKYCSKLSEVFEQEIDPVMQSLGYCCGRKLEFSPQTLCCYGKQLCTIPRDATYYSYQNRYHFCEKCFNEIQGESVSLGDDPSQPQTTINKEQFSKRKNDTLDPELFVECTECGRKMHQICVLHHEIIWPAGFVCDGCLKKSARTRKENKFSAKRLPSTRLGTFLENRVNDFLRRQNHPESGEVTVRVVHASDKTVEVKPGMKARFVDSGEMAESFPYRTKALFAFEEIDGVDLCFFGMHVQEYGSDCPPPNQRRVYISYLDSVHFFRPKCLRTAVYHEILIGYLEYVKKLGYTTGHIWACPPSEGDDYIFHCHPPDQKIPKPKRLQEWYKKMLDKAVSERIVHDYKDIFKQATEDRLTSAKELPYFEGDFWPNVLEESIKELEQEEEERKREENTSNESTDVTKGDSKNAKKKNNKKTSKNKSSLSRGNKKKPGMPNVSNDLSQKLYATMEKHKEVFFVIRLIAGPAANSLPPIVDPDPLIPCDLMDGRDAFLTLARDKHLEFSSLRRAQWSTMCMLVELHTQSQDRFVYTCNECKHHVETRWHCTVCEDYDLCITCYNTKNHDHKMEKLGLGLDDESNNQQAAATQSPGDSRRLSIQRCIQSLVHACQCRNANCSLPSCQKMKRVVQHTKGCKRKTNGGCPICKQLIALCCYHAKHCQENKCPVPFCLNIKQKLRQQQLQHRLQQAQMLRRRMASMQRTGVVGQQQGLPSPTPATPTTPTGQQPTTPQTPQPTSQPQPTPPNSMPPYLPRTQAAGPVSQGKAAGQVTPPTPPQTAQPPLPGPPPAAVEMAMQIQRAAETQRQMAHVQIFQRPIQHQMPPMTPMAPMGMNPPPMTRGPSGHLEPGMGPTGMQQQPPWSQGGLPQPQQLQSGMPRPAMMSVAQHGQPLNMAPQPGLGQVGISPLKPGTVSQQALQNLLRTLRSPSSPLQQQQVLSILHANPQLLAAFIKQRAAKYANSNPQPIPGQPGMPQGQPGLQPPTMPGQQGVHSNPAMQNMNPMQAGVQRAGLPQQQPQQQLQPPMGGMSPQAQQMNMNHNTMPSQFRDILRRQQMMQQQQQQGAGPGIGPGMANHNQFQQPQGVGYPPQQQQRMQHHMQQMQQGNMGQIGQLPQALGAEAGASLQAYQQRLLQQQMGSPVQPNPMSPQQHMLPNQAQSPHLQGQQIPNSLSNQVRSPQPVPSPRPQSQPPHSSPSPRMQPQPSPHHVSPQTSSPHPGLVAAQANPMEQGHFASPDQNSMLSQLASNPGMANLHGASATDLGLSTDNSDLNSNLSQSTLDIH
Sequence of Cellular tumor antigen p53 (Homo sapiens) (P04637 whole entry, looked up): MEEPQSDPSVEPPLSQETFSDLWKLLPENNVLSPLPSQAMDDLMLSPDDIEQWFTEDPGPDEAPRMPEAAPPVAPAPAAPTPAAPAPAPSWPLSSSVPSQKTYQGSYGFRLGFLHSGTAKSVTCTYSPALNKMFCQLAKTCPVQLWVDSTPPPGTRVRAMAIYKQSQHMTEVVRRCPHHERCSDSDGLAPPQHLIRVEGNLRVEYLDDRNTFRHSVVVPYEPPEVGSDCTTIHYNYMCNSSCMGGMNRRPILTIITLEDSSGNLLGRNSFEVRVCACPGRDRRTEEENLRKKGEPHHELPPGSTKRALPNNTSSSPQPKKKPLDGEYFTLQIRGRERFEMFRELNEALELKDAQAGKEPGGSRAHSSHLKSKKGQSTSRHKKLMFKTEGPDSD

- ΔTm (dsDNA [1]): 13.6 °C
- ΔTm (dsDNA [2]): 20.9 °C
- IC50 [3]: 3.9 to 4.2 µM
- Activity [5]: inactive
- Activity [6]: inactive
- Activity [8]: inactive
- Activity [13]: inactive
- Activity [14]: inactive
- Activity [17]: inactive
- Activity [20]: inactive
- Activity [22]: inactive
- Activity [23]: inactive
- Activity [24]: inactive
- Activity [28]: inactive
- Activity [32]: inactive
- Activity [35]: inactive
- Activity [38]: inactive
Structure (SMILES): CC1=NN(c2ccc(C(=O)NCCOCCOCC(=O)NCCC(=O)Nc3cn(C)c(C(=O)Nc4cc(C(=O)Nc5cn(C)c(C(=O)Nc6cn(C)c(C(=O)NCCCC(=O)Nc7cc(C(=O)Nc8cc(C(=O)Nc9cc(C(=O)Nc%10cc(C(=O)NCCCN(C)C)n(C)c%10)n(C)c9)n(C)c8)n(C)c7)n6)n5)n(C)c4)n3)cc2)C(=O)/C1=C/c1ccc(-c2cc(C)c(C)cc2[N+](=O)[O-])o1
- Activity (A549 [4]): Active
- Activity (A549 [7]): inactive
- Activity (A549 [9]): inactive
- Activity (A549 [10]): inactive
- Activity (A549 [11]): inactive
- Activity (A549 [12]): inactive
- Activity (A549 [15]): inactive
- Activity (A549 [16]): inactive
- Activity (A549 [18]): inactive
- Activity (A549 [19]): inactive
- Activity (A549 [21]): inactive
- Activity (A549 [25]): inactive
- Activity (A549 [26]): inactive
- Activity (A549 [27]): inactive
- Activity (A549 [29]): inactive
- Activity (A549 [30]): inactive
- Activity (A549 [31]): inactive
- Activity (A549 [33]): inactive
- Activity (A549 [34]): inactive
- Activity (A549 [36]): inactive
- Activity (A549 [37]): inactive
- Activity (A549 [39]): inactive

- inhibition [40]: inactive
Structure (SMILES): CC(=O)Nc1cc(C(=O)Nc2cn(C)c(C(=O)Nc3cn(C)c(C(=O)Nc4cc(C(=O)NCCCC(=O)Nc5cc(C(=O)Nc6cc(C(=O)Nc7cc(C(=O)Nc8cc(C(=O)NCCCN(C)C)n(C)c8)n(C)c7)n(C)c6)n(C)c5)n(C)c4)n3)n2)n(C)c1
- Activity (A549 [4]): inactive

- IC50 (A549 [41]): 10 µM
- IC50 (NCI-H157): 6 µM
- IC50 (NCI-H460): 6.3 µM
Structure (SMILES): CC1=NN(c2ccc(C(=O)O)cc2)C(=O)/C1=C/c1ccc(-c2cc(C)c(C)cc2[N+](=O)[O-])o1
- Activity (A549 [4]): inactive

- inhibition [3]: Dose-dependent effect
Structure (SMILES): CCCCCCCCCCCCCCCc1cccc(O)c1C(=O)O
